Source: article PMC3319382 (Bioorganic & medicinal chemistry, 2011)
“Also recorded” adds a separate entry of the source. Each block holds one compound with its values, some of them ahead of it.

Key:
[1] = biological target: Ras Converting Enzyme 1 (Rce1p), HA-epitope tagged, yeast (S. cerevisiae) (UniProt Q03530); assay: cross-linking
yeast Rce1p [2] = biological target: T1, yeast Rce1p (Saccharomyces cerevisiae, UniProt Q03530); assay: fluorescence-based CAAX proteolysis kinetic assay; format: biochemical
T1 sequence (Q03530 1-315): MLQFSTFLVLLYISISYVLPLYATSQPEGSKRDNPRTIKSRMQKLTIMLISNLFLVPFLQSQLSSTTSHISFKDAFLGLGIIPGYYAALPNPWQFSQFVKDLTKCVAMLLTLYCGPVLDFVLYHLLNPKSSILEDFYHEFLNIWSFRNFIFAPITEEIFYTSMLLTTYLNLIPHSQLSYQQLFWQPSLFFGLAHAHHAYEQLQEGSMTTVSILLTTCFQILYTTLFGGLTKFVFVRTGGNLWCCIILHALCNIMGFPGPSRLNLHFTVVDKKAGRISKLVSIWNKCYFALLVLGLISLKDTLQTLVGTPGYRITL
Outline: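 Enzyme source was carbonate-washed membranes from S. cerevisiae overexpressing yeast Rce1p as sole CAAX protease, diluted in 100 mM Hepes pH 7.5, 5 mM MgCl2 and preincubated 10 min at 30 °C. The final mix held 0.25 mg/mL membrane protein and a 10-point substrate series (0–45 or 0–50 μM) in triplicate wells. Read at 340/420 nm every 30–60 s for 1 h at 30 °C. Product was quantified against trypsin-cleaved standard curves.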

yeast Rce1p [3] = biological target: T1, yeast Rce1p; details: ref [12], [13]; cited from earlier work

fold labeling efficiency against probe 8 (fold less than 8) [1]: 4
Compound: Peptide 9, Biotin-K(Dde)KSKTKC(C10BP)K(Dnp)IM

h (Hill coefficient) (yeast Rce1p [2]; Rce1p-enriched membranes 0.25 mg/mL, pH 7.5, 30 °C, Hill Equation fit, n=5): 1.8 | Vmax/KM (yeast Rce1p [2]; Rce1p-enriched membranes 0.25 mg/mL, pH 7.5, 30 °C, n=5): 8.9×10^−5 L/min/mg protein | efficiency (Vmax/KM) of Rce1p processing, fold lower than 2 (yeast Rce1p [2]; compared with 2): 10 -fold | maximal processing rate (Vmax), fold less than 2 (yeast Rce1p [2]; compared with 2): approximately 7 -fold | maximal processing rate (Vmax), fold greater than 4 (yeast Rce1p [2]; compared with 4): 9 -fold | Rce1p substrate (yeast Rce1p [2]; fluorescence-based kinetic evaluation): could serve as a substrate for Rce1p | binding affinity, fold less than that of 4 (yeast Rce1p [2]; from KM, compared with 4): 4 -fold
Compound: Abz-KSKTKC(C10BP)K(Dnp)IM [Peptide 6]
efficiency (Vmax/KM) of Rce1p processing compared with 4 (yeast Rce1p [2]; compared with 4): approximately double that of 4; also recorded: increased approximately two-fold

percent labeling of Rce1p by 14 (15 μM) left with 50 μM 2 [1]: 84% | percent labeling of Rce1p by 14 (15 μM) left with 100 μM 2 [1]: 7%
Compound: Peptide 2, Abz-KSKTKC(farnesyl)K(Dnp)IM, internally quenched fluorogenic farnesylated substrate based on the K-Ras4b C-terminal sequence

Compound: c1cnc2c(c1)ccc1cccnc12 [1,10-phenanthroline]
inhibition of yeast Rce1p (yeast Rce1p [3]): inhibited

Compound: [Zn] [zinc]
inhibition of yeast Rce1p (yeast Rce1p [3]): inhibited
